Columns and labels:
[1] = target: T1, Glutamate NMDA receptor; Grin1/Grin2b (Rattus norvegicus) (UniProt P35439+Q00960); assay: Positive allosteric modulation of recombinant rat GluN1/GluN2B receptor expressed in xenopus laevis oocyte assessed as potentiation of glutamate and glycine-induced current response at 30 uM at holding potential -40mV by two electrode voltage clamp method relative to control
Method in brief: (§1)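 Two-electrode voltage clamp at -40 mV, 23°C, pH 7.4 Ba²⁺ recording solution, on Xenopus oocytes expressing rat NMDA receptors. Currents were evoked by 100 µM glutamate plus 30 µM glycine, with compound co-applied (DMSO 0.05–0.5% final). […] Each compound used at least 4 oocytes from at least 2 frogs.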

[2] = target: Ionotropic glutamate receptor NMDA 1/2D (Rattus norvegicus, UniProt P35439+Q62645); assay: Positive allosteric modulation of recombinant rat GluN1/GluN2D receptor expressed in xenopus laevis oocyte assessed as potentiation of glutamate and glycine-induced current response at holding potential -40mV by two electrode voltage clamp method
Method in brief: (§2)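 Two-electrode voltage clamp at -40 mV, 23°C, pH 7.4 Ba²⁺ recording solution, on Xenopus oocytes expressing rat NMDA receptors. Currents were evoked by 100 µM glutamate plus 30 µM glycine, with compound co-applied (DMSO 0.05–0.5% final). Each compound used at least 4 oocytes from at least 2 frogs.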

[3] = target: Glutamate NMDA receptor; Grin1/Grin2c (Rattus norvegicus, UniProt P35439+Q00961); assay: Positive allosteric modulation of recombinant rat GluN1/GluN2C receptor expressed in xenopus laevis oocyte assessed as potentiation of glutamate and glycine-induced current response at holding potential -40mV by two electrode voltage clamp method; method in brief: as §2
[4] = target: T2, Glutamate NMDA receptor; Grin1/Grin2c (Rattus norvegicus) (UniProt P35439+Q00961); assay: Positive allosteric modulation of recombinant rat GluN1/GluN2C receptor expressed in xenopus laevis oocyte assessed as potentiation of glutamate and glycine-induced current response at 30 uM at holding potential -40mV by two electrode voltage clamp method relative to control; method in brief: as §2
[5] = target: Glutamate NMDA receptor; Grin1/Grin2b (Rattus norvegicus, UniProt P35439+Q00960); assay: Positive allosteric modulation of recombinant rat GluN1/GluN2B receptor expressed in xenopus laevis oocyte assessed as potentiation of glutamate and glycine-induced current response at holding potential -40mV by two electrode voltage clamp method; method in brief: as §2
[6] = target: T3, Ionotropic glutamate receptor NMDA 1/2D (Rattus norvegicus) (UniProt P35439+Q62645); assay: Positive allosteric modulation of recombinant rat GluN1/GluN2D receptor expressed in xenopus laevis oocyte assessed as potentiation of glutamate and glycine-induced current response at 30 uM at holding potential -40mV by two electrode voltage clamp method relative to control; method in brief: as §2
[7] = target: T1, Glutamate NMDA receptor; Grin1/Grin2b (Rattus norvegicus); assay: Positive allosteric modulation of recombinant rat GluN1/GluN2B receptor expressed in xenopus laevis oocyte assessed as compound concentration required to show two fold increase in glutamate and glycine-induced current response at holding potential -40mV by two electrode voltage clamp method
[8] = target: T2, Glutamate NMDA receptor; Grin1/Grin2c (Rattus norvegicus); assay: Positive allosteric modulation of recombinant rat GluN1/GluN2C receptor expressed in xenopus laevis oocyte assessed as compound concentration required to show two fold increase in glutamate and glycine-induced current response at holding potential -40mV by two electrode voltage clamp method
[9] = target: T1, Glutamate NMDA receptor; Grin1/Grin2b (Rattus norvegicus); assay: Positive allosteric modulation of recombinant rat GluN1/GluN2B receptor expressed in xenopus laevis oocyte assessed as potentiation of glutamate-induced current response at 30 uM at holding potential -40mV by two electrode voltage clamp method
[10] = target: T3, Ionotropic glutamate receptor NMDA 1/2D (Rattus norvegicus); assay: Positive allosteric modulation of recombinant rat GluN1/GluN2D receptor expressed in xenopus laevis oocyte assessed as compound concentration required to show two fold increase in glutamate and glycine-induced current response at holding potential -40mV by two electrode voltage clamp method
[11] = target: T2, Glutamate NMDA receptor; Grin1/Grin2c (Rattus norvegicus); assay: Positive allosteric modulation of recombinant rat GluN1/GluN2C receptor expressed in xenopus laevis oocyte assessed as potentiation of glutamate and glycine-induced current response at 10 uM at holding potential -40mV by two electrode voltage clamp method relative to control; method in brief: as §1
[12] = target: T3, Ionotropic glutamate receptor NMDA 1/2D (Rattus norvegicus); assay: Positive allosteric modulation of recombinant rat GluN1/GluN2D receptor expressed in xenopus laevis oocyte assessed as potentiation of glutamate and glycine-induced current response at 10 uM at holding potential -40mV by two electrode voltage clamp method relative to control; method in brief: as §1
[13] = target: T1, Glutamate NMDA receptor; Grin1/Grin2b (Rattus norvegicus); assay: Positive allosteric modulation of recombinant rat GluN1/GluN2B receptor expressed in xenopus laevis oocyte assessed as potentiation of glutamate and glycine-induced current response at 10 uM at holding potential -40mV by two electrode voltage clamp method relative to control; conditions: 30 uM, in the assay text read “at 30 uM” for “at 10 uM”; method in brief: as §1

| Activity [1] | Emax [1] | EC50 [2] | EC50 [3] | Activity [4] | Emax [4] | EC50 [5] | Activity [6] | Emax [6] | CD [7] | CD [8] | Activity [9] | CD [10] | Emax ([11]; 10 uM) | Activity ([11]; 30 uM, in the assay text read “at 30 uM” for “at 10 uM”) | Activity [12] | Emax [13] | SMILES |
| --- | --- | --- | --- | --- | --- | --- | --- | --- | --- | --- | --- | --- | --- | --- | --- | --- | --- |
| 213% | 221% | 4 µM | 2.3 µM | 289% | 313% | 4.9 µM | 418% | 464% | – | – | – | – | – | – | – | – | COc1ccc(OCC2c3ccc(N4CCCCC4)cc3CCN2C(=O)c2cccc(Cl)c2)cc1 (stereo not given) |
| – | 222% | 0.44 µM | 0.35 µM | – | 159% | 0.84 µM | – | 128% | 17 µM | – | – | – | – | – | – | – | CCOc1ccc(OCC2c3ccc(OC(C)C)cc3CCN2C(=S)c2ccc(F)c(Cl)c2)cc1 (stereo not given) |
| – | – | – | – | – | 252% | – | – | 297% | – | 1.3 µM | 101% | 1 µM | – | – | – | – | COc1ccc(OC[C@H]2c3ccc(OC(C)C)cc3CCN2C(=O)c2cccc(Cl)c2)cc1 |
| – | 259% | 1.1 µM | 0.97 µM | – | 226% | 1.4 µM | – | 208% | 1.9 µM | 2.1 µM | – | 4.2 µM | – | – | – | – | COc1ccc(OCC2c3ccc(OC(C)C)cc3CCN2C(=S)c2cccc(F)c2)cc1 (stereo not given) |
| 332% | 342% | 3.4 µM | 3.1 µM | 309% | 325% | 2.5 µM | 351% | 364% | – | – | – | – | – | – | – | – | CCOc1ccc(OCC2c3ccc(OCC(C)C)cc3CCN2C(=O)c2cccc(F)c2)cc1 (stereo not given) |
| – | – | – | 1.8 µM | – | – | 5.3 µM | – | – | – | – | – | – | 128% | 126% | 102% | 158% | CCOc1ccc(OCC2c3ccc(OC(C)C)cc3CCN2C(=O)c2cccc(Cl)c2)cc1 (stereo not given) |
| 152% | 165% | 4.3 µM | 3 µM | 279% | 314% | 4.8 µM | 284% | 425% | – | – | – | – | – | – | – | – | COc1ccc(OCC2c3ccc(N4CCOCC4)cc3CCN2C(=O)c2cccc(Br)c2)cc1 (stereo not given) |
| – | 203% | 1.2 µM | 0.7 µM | – | 158% | 0.67 µM | – | 154% | 9 µM | – | – | – | – | – | – | – | CC(C)Oc1ccc(OCC2c3ccc(OC(C)C)cc3CCN2C(=S)c2cccc(F)c2)cc1 (stereo not given) |
| 163% | 182% | 11 µM | 9.5 µM | 251% | 290% | 12 µM | 244% | 288% | – | – | – | – | – | – | – | – | COc1ccc(OCC2c3ccc(OC(C)C)cc3CCN2C(=O)c2ccc(Cl)cc2)cc1 (stereo not given) |
| – | 191% | 0.33 µM | 0.34 µM | – | 162% | 0.27 µM | – | 133% | – | – | – | – | – | – | – | – | CC(C)Oc1ccc(OCC2c3ccc(OC(C)C)cc3CCN2C(=S)c2cccc(C(F)(F)F)c2)cc1 (stereo not given) |
| – | – | 2 µM | 1.7 µM | – | 253% | – | – | 250% | – | 3.8 µM | 105% | 4.9 µM | – | – | – | – | COc1ccc(OC[C@H]2c3ccc(OC(C)C)cc3CCN2C(=S)c2cccc(Cl)c2)cc1 |
| 169% | 170% | 2.2 µM | 1.3 µM | 159% | 162% | 2.2 µM | 133% | 137% | – | – | – | – | – | – | – | – | CCOc1ccc(OCC2c3ccc(OC(C)C)cc3CCN2C(=O)c2ccc(F)c(Cl)c2)cc1 (stereo not given) |
| – | 190% | 0.45 µM | 0.35 µM | – | 141% | 0.72 µM | – | 128% | – | – | – | – | – | – | – | – | CCOc1ccc(OCC2c3ccc(OC(C)C)cc3CCN2C(=S)c2cccc(C(F)(F)F)c2)cc1 (stereo not given) |
| – | 172% | 1.6 µM | 5 µM | – | 278% | 0.4 µM | – | 192% | – | 7.6 µM | – | – | – | – | – | – | CCOc1ccc(OCC2c3ccc(OC(C)C)cc3CCN2C(=S)c2cccc(Cl)c2)cc1 (stereo not given) |

Source: ChEMBL document CHEMBL4011622, “The Structure-Activity Relationship of a Tetrahydroisoquinoline Class of N-Methyl-d-Aspartate Receptor Modulators that Potentiates GluN2B-Containing N-Methyl-d-Aspartate Receptors” (J Med Chem, 2017)
